According to ChEMBL document CHEMBL4190409, “New somatostatin-drug conjugates for effective targeting pancreatic cancer” (Bioorg Med Chem, 2018):
Calls of active or inactive are those of the source. No cut-off for these calls is given here. Peptide text beside a SMILES is read from it.

Experiments:
[1] = Half life in IMDM culture medium by LC-MS analysis; format: physicochemical
Summary of the method: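 Conjugate stock (10 µl) added to 1 ml IMDM (DME-based, 20% bovine serum) at 37°C. Aliquots taken at 1, 3, 6, 24, 48, 72 and 96 h, quenched with 2.5 vol ethanol, centrifuged, filtered and analysed by LC-MS. At least three measurements.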

[2] = test system: CAPAN-1; assay: Cytotoxicity against human Capan1 cells after 48 hrs by XTT assay; format: functional, cell-based; details: CAPAN-1, 48 h
Summary of the method: (§1)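 Cells seeded at 5-10 x 10^4 cells/mL and preincubated 24 h, then washed and given fresh medium with a concentration series for 48 h or 72 h. XTT added for a further 2-4 h, absorbance read at 480 and 680 nm. % growth inhibition taken against medium+solvent and solvent-free controls. DMSO final <0.05%. Tetraplicates, each experiment run twice.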

[3] = test system: CAPAN-1; assay: Cytotoxicity against human Capan1 cells after 72 hrs by XTT assay; format: functional, cell-based; details: CAPAN-1, 72 h; summary of the method: as §1
[4] = test system: PANC-1; assay: Cytotoxicity against human PANC1 cells after 48 hrs by XTT assay; format: functional, cell-based; details: PANC-1, 48 h; summary of the method: as §1
[5] = test system: PANC-1; assay: Cytotoxicity against human PANC1 cells after 72 hrs by XTT assay; format: functional, cell-based; details: PANC-1, 72 h; summary of the method: as §1
[6] = biological target: T1, Somatostatin receptor type 2 (Homo sapiens, UniProt P30874); assay: Agonist activity at SSTR2 (unknown origin) expressed in HEK293 cells assessed as inhibition of forskolin-induced CRE promoter activity at 10 to 1000 nM by luciferase reporter gene assay; format: functional, cell-based
T1 sequence (P30874 whole entry): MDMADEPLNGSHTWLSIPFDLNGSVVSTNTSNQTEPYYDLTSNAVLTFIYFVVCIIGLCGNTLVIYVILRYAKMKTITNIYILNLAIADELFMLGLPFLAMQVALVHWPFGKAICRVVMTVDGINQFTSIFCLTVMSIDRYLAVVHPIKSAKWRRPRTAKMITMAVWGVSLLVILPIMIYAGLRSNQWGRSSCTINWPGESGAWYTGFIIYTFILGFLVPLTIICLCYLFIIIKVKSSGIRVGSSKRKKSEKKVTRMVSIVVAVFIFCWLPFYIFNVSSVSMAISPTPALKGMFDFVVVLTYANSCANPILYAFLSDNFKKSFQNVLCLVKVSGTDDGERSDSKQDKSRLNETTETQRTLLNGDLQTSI
Summary of the method: (§2)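 HEK-293 cells (70,000/well) co-transfected via JetPei with CRE-luciferase reporter, β-galactosidase construct and one SSTR subtype vector (empty pcDNA3.1 control). After 1 day, treated with 10 µM forskolin alone or with peptide. Luminescence read relative to forskolin alone and normalized to β-galactosidase (ONPG). Triplicates, representative of three experiments.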

[7] = biological target: T2, Somatostatin receptor type 3 (Homo sapiens, UniProt P32745); assay: Agonist activity at SSTR3 (unknown origin) expressed in HEK293 cells assessed as inhibition of forskolin-induced CRE promoter activity at 10 to 1000 nM by luciferase reporter gene assay; format: functional, cell-based; summary of the method: as §2
T2 sequence (P32745 whole entry): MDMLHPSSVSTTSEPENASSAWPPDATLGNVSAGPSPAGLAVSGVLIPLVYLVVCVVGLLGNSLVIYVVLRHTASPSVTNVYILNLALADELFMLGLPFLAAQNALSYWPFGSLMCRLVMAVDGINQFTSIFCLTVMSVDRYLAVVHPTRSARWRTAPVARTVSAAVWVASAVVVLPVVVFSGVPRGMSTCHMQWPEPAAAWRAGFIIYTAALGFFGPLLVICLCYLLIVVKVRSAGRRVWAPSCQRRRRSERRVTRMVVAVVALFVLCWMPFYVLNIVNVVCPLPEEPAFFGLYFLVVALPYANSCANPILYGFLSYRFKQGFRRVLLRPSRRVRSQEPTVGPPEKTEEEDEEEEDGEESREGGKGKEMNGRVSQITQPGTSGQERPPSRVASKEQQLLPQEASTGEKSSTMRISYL

[8] = biological target: T3, Somatostatin receptor type 1 (Homo sapiens, UniProt P30872); assay: Agonist activity at SSTR1 (unknown origin) expressed in HEK293 cells assessed as inhibition of forskolin-induced CRE promoter activity at 10 to 1000 nM by luciferase reporter gene assay; format: functional, cell-based; summary of the method: as §2
T3 sequence (P30872 whole entry): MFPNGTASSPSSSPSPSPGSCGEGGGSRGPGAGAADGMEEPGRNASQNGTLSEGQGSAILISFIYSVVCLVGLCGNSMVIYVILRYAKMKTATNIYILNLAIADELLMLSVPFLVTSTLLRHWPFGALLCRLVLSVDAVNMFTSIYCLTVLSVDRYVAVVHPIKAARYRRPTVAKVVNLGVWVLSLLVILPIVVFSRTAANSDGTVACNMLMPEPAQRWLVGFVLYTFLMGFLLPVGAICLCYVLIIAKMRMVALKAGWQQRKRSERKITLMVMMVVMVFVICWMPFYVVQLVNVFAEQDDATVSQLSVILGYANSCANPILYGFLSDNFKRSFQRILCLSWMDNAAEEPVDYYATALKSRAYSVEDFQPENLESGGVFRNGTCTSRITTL

[9] = biological target: T4, Somatostatin receptor type 4 (Homo sapiens, UniProt P31391); assay: Agonist activity at SSTR4 (unknown origin) expressed in HEK293 cells assessed as inhibition of forskolin-induced CRE promoter activity at 10 to 1000 nM by luciferase reporter gene assay; format: functional, cell-based; summary of the method: as §2
T4 sequence (P31391 whole entry): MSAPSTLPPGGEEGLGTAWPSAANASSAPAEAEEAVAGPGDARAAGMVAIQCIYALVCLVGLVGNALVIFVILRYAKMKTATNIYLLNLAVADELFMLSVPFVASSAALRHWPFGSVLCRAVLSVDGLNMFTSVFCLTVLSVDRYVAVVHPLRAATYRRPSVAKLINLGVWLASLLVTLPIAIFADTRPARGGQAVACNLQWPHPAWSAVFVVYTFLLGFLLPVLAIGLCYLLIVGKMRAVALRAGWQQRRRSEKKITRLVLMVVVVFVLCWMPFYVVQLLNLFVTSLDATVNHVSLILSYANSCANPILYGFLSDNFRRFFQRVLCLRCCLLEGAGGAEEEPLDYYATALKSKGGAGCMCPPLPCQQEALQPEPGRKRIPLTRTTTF

[10] = biological target: T5, Somatostatin receptor type 5 (Homo sapiens, UniProt P35346); assay: Agonist activity at SSTR5 (unknown origin) expressed in HEK293 cells assessed as inhibition of forskolin-induced CRE promoter activity at 10 to 1000 nM by luciferase reporter gene assay; format: functional, cell-based; summary of the method: as §2
T5 sequence (P35346 whole entry): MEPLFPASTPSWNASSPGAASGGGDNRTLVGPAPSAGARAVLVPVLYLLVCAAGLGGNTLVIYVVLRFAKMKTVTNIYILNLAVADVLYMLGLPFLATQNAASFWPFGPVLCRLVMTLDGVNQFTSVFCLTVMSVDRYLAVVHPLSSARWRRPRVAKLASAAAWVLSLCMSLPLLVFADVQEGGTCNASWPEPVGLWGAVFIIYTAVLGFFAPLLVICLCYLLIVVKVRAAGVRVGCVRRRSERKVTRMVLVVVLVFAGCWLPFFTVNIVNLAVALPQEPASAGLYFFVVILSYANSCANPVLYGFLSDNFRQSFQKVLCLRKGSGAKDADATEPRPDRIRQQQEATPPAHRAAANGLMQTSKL

[11] = Drug uptake in tumor of athymic nude mouse xenografted with human PANC1 cells at 120 mg/kg, iv measured after 24 hrs by fluorescent microscopic analysis; format: ADME, organism-based, Neoplasm; details: in vivo
Summary of the method: (§3)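 Five-week-old athymic nude mice inoculated subcutaneously in the dorsal left side with Panc-1 cells. When tumours reached 100 mm3, FITC-labelled peptide or peptide–CPT conjugate was given intravenously at 120 mg/kg as a single dose. At 24 h, tumour, spleen, pancreas, kidney and liver were excised and fluorescence was imaged by microscopy with a CCD camera.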

[12] = Drug uptake in kidney of athymic nude mouse xenografted with human PANC1 cells at 120 mg/kg, iv measured after 24 hrs by fluorescent microscopic analysis; format: ADME, organism-based; details: in vivo; summary of the method: as §3
[13] = Drug uptake in pancreas of athymic nude mouse xenografted with human PANC1 cells at 120 mg/kg, iv measured after 24 hrs by fluorescent microscopic analysis; format: ADME, organism-based; details: in vivo; summary of the method: as §3
[14] = biological target: T3, Somatostatin receptor type 1; assay: Drug uptake in HEK293 cells co-expressing SSTR1 (unknown origin) and RFP assessed as SSTR1-mediated drug accumulation by measuring mean fluorescence intensity measured after 30 mins by fluorescence microscopic analysis (reference value: 1.1); format: ADME, cell-based; details: hek293, 0.5 h
[15] = biological target: T1, Somatostatin receptor type 2; assay: Drug uptake in HEK293 cells co-expressing SSTR2 (unknown origin) and RFP assessed as SSTR2-mediated drug accumulation by measuring mean fluorescence intensity measured after 30 mins by fluorescence microscopic analysis (reference value: 1.1); format: ADME, cell-based; details: hek293, 0.5 h
[16] = biological target: T2, Somatostatin receptor type 3; assay: Drug uptake in HEK293 cells co-expressing SSTR3 (unknown origin) and RFP assessed as SSTR3-mediated drug accumulation by measuring mean fluorescence intensity measured after 30 mins by fluorescence microscopic analysis (reference value: 1.1); format: ADME, cell-based; details: hek293, 0.5 h
[17] = biological target: T4, Somatostatin receptor type 4; assay: Drug uptake in HEK293 cells co-expressing SSTR4 (unknown origin) and RFP assessed as SSTR4-mediated drug accumulation by measuring mean fluorescence intensity measured after 30 mins by fluorescence microscopic analysis (reference value: 1.1); format: ADME, cell-based; details: hek293, 0.5 h
[18] = biological target: T5, Somatostatin receptor type 5; assay: Drug uptake in HEK293 cells co-expressing SSTR5 (unknown origin) and RFP assessed as SSTR5-mediated drug accumulation by measuring mean fluorescence intensity measured after 30 mins by fluorescence microscopic analysis (reference value: 1.1); format: ADME, cell-based; details: hek293, 0.5 h
[19] = biological target: T1, Somatostatin receptor type 2; assay: Drug uptake in HEK293 cells co-expressing SSTR2 (unknown origin) and RFP assessed as SSTR2-mediated drug accumulation by measuring mean fluorescence intensity at 400 nM measured after 15 mins in presence of SSTR2 agonist octreotide by fluorescence assay; format: cell-based; details: hek293, 0.25 h, 0.4 µM
Summary of the method: (§4)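 FITC-peptide at 400 nM then added for 15 min. FITC/RFP fluorescence imaged; mean fluorescence intensity of FITC+ cells quantified (n = 10), representative of three experiments.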

[20] = biological target: T4, Somatostatin receptor type 4; assay: Drug uptake in HEK293 cells co-expressing SSTR4 (unknown origin) and RFP assessed as SSTR4-mediated drug accumulation by measuring mean fluorescence intensity at 400 nM measured after 15 mins in presence of SSTR2 agonist octreotide by fluorescence assay; format: cell-based; details: hek293, 0.25 h, 0.4 µM; summary of the method: as §4

| Compound | half-life [1] | IC50 [2] | IC50 [3] | IC50 [4] | IC50 [5] | further results |
| --- | --- | --- | --- | --- | --- | --- |
| COc1cc(C2c3[nH]c4ccccc4c3CC3COC(=O)N32)cc(OC)c1OC(=O)NCCCC(=O)N[C@H](Cc1ccccc1)C(=O)N[C@@H](CCCNC(=N)N)C(=O)N[C@H]1CSSCCN(CC(N)=O)C(=O)[C@H](Cc2ccccc2)NC(=O)[C@H]([C@@H](C)O)NC(=O)[C@H](CCCCN)NC(=O)[C@@H](Cc2c[nH]c3ccccc23)NC(=O)[C@H](Cc2ccccc2)NC1=O (stereo partly drawn) | 3 h | 1470 nM | 1430 nM | 270 nM | 140 nM | – |
| COc1cc(C2c3[nH]c4ccccc4c3CC3COC(=O)N32)cc(OC)c1OC(=O)NCCCC(=O)N[C@H](Cc1ccccc1)C(=O)N[C@H]1CSSCCN(CC(N)=O)C(=O)[C@H](Cc2ccccc2)NC(=O)[C@H]([C@@H](C)O)NC(=O)[C@H](CCCCN)NC(=O)[C@H](Cc2c[nH]c3ccccc23)NC(=O)[C@@H](Cc2c[nH]c3ccccc23)NC(=O)[C@H](Cc2ccccc2)NC1=O (stereo partly drawn) | 5 h | 250 nM | 90 nM | 2980 nM | 2130 nM | – |
| C[C@@H](O)[C@@H]1NC(=O)[C@H](CCCCN)NC(=O)[C@@H](Cc2c[nH]c3ccccc23)NC(=O)[C@H](Cc2ccccc2)NC(=O)[C@@H](NC(=O)[C@H](N)Cc2ccccc2)CSSC[C@@H](C(=O)N[C@H](CO)[C@@H](C)O)NC1=O | – | – | – | – | – | inhibition [6]: Active; inhibition [7]: Active |
| C[C@@H](O)[C@@H]1NC(=O)[C@H](CCCCN)NC(=O)[C@@H](Cc2c[nH]c3ccccc23)NC(=O)[C@H](Cc2ccccc2)NC(=O)[C@@H](NC(=O)[C@H](CCCNC(=N)N)NC(=O)[C@@H](Cc2ccccc2)NC(=O)CCCNC(=S)Nc2ccc(-c3c4ccc(=O)cc-4oc4cc(O)ccc34)c(C(=O)O)c2)CSSCCN(CC(N)=O)C(=O)[C@H](Cc2ccccc2)NC1=O | – | – | – | – | – | inhibition [8]: inactive; inhibition [6]: Active; inhibition [7]: Active; inhibition [9]: Active; inhibition [10]: Active; Drug uptake [11]: Active; Drug uptake [12]: Active; Drug uptake [13]: Not Active |
| COc1cc([C@@H]2c3[nH]c4ccccc4c3C[C@H]3COC(=O)N32)cc(OC)c1O | – | 1570 nM | 1230 nM | – | 610 nM | – |
| C[C@@H](O)[C@@H]1NC(=O)[C@H](CCCCN)NC(=O)[C@H](Cc2c[nH]c3ccccc23)NC(=O)[C@@H](Cc2c[nH]c3ccccc23)NC(=O)[C@H](Cc2ccccc2)NC(=O)[C@@H](NC(=O)[C@@H](Cc2ccccc2)NC(=O)CCCNC(=S)Nc2ccc(-c3c4ccc(=O)cc-4oc4cc(O)ccc34)c(C(=O)O)c2)CSSCCN(CC(N)=O)C(=O)[C@H](Cc2ccccc2)NC1=O | – | – | – | – | – | inhibition [8]: inactive; inhibition [6]: Active; inhibition [7]: Active; inhibition [9]: Active; inhibition [10]: Active; Flu intensity [14]: 0.9; Flu intensity [15]: 6.7; Flu intensity [16]: 42.1; Flu intensity [17]: 32.4; Flu intensity [18]: 48.8; Flu intensity [19]: 0.9; Flu intensity [20]: 21.1 |
| COc1ccc(/C=C\c2cc(OC)c(OC)c(OC)c2)cc1OC(=O)NCCCC(=O)N[C@H](Cc1ccccc1)C(=O)N[C@H]1CSSCCN(CC(N)=O)C(=O)[C@H](Cc2ccccc2)NC(=O)[C@H]([C@@H](C)O)NC(=O)[C@H](CCCCN)NC(=O)[C@H](Cc2c[nH]c3ccccc23)NC(=O)[C@@H](Cc2c[nH]c3ccccc23)NC(=O)[C@H](Cc2ccccc2)NC1=O | 18 h | 2560 nM | 2090 nM | 2670 nM | 1190 nM | – |
| COc1cc(/C=C\c2ccc(ON[C@H](Cc3ccccc3)C(=O)N[C@@H](CCCNC(=N)N)C(=O)N[C@H]3CSSCCN(CC(N)=O)C(=O)[C@H](Cc4ccccc4)NC(=O)[C@H]([C@@H](C)O)NC(=O)[C@H](CCCCN)NC(=O)[C@@H](Cc4c[nH]c5ccccc45)NC(=O)[C@H](Cc4ccccc4)NC3=O)c(OC(=O)NCCCC(C)=O)c2)cc(OC)c1OC | 15 h | 670 nM | 520 nM | 1720 nM | 1170 nM | – |
| COc1ccc(/C=C\c2cc(OC)c(OC)c(OC)c2)cc1O [COMBRETASTATIN A4] | – | 840 nM | – | – | 160 nM | – |
| C[C@@H](O)[C@@H]1NC(=O)[C@H](CCCCN)NC(=O)[C@H](Cc2c[nH]c3ccccc23)NC(=O)[C@@H](Cc2c[nH]c3ccccc23)NC(=O)[C@H](Cc2ccccc2)NC(=O)[C@@H](NC(=O)[C@H](N)Cc2ccccc2)CSSCCN(CC(N)=O)C(=O)[C@H](Cc2ccccc2)NC1=O | – | > 50000 nM | > 50000 nM | > 50000 nM | > 50000 nM | – |
| CC[C@@]1(O)C(=O)OCc2c1cc1n(c2=O)Cc2cc3ccccc3nc2-1 [CAMPTOTHECIN] | – | – | 210 nM | 180 nM | 90 nM | – |
| C[C@@H](O)[C@@H]1NC(=O)[C@H](CCCCN)NC(=O)[C@@H](Cc2c[nH]c3ccccc23)NC(=O)[C@H](Cc2ccccc2)NC(=O)[C@@H](NC(=O)[C@H](CCCNC(=N)N)NC(=O)[C@H](N)Cc2ccccc2)CSSCCN(CC(N)=O)C(=O)[C@H](Cc2ccccc2)NC1=O (HELM PEPTIDE1{[dF].R.C.F.[dW].K.T.F.[O=C(CN(CCS[*:3])[*:1])[*:2]].[am]}$PEPTIDE1,PEPTIDE1,3:R3-9:R3$$$V2.0) | – | > 50000 nM | > 50000 nM | > 50000 nM | > 50000 nM | – |
